The source made the active and inactive calls. The calls are words filed in the database; no cut-off is given here.
Experiments:
Ehrlich [1] = experiment: Antitumor activity against mouse EAC allografted in CF1 mouse assessed as inhibition of tumor growth at 33 mg/kg/day measured on day 7; type: functional; settings: 168 h
[2] = Acute toxicity in CF1 mouse; type: organism-based; settings: in vivo
Ehrlich [3] = experiment: Antitumor activity against mouse EAC allografted in CF1 mouse assessed as tumor volume at 33 mg/kg/day measured on day 7; type: functional
[4] = Chemical stability of the compound assessed as optical rotation; type: physicochemical
[5] = Chemical stability of the compound by TLC analysis; type: physicochemical
Ehrlich [6] = experiment: Antitumor activity against mouse EAC allografted in CF1 mouse assessed as host survival at 33 mg/kg/day measured on day 7; type: functional, organism-based
W256 [7] = experiment: Antitumor activity against rat Walker 256 cells allografted in Sprague-Dawley rat assessed as tumor growth inhibition at 2.5 mg/kg, ip qd relative to control; type: functional; settings: route intraperitoneal
W256 [8] = experiment: Antitumor activity against rat Walker 256 cells allografted in Sprague-Dawley rat assessed as host survival days at 2.5 mg/kg, ip qd; type: functional; settings: route intraperitoneal
Procedure, shortened: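 Walker 256 ascites cells were implanted ip into male Sprague-Dawley rats (75 ± 10 g). Compound in 0.05% Tween-water was given ip at 2.5 mg/kg/day, and the day of death was recorded. T/C was calculated from the mean survival time per group according to the NIH protocol. Melphalan served as the internal standard.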

P388 [9] = experiment: Antitumor activity against mouse P388 cells allografted in DBA/2 mouse assessed as tumor growth inhibition at 20 mg/kg, ip qd relative to control; type: functional; settings: route intraperitoneal
P388 [10] = experiment: Antitumor activity against mouse P388 cells allografted in DBA/2 mouse assessed as host survival at 20 mg/kg, ip qd; type: functional; settings: route intraperitoneal
Procedure, shortened: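 P388 leukaemia cells were implanted on day 0 in male DBA/2 mice (20 g). Compound was dosed ip at 20 mg/kg/day. T/C survival values were calculated according to the NIH protocol. 5-Fluorouracil served as the internal standard.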

Row | Compound | inhibition in vivo at 33 mg/kg/day (Ehrlich [1]) [%] | LD50 [2] [µmol/kg] | Activity (Ehrlich [3]) [mL] | Stability [4] | Stability [5] | Survival (Ehrlich [6]) | T/C (W256 [7]) | Survival (W256 [8]) [days] | T/C (P388 [9]) | Survival (P388 [10]) [days]
1 | N[C@H](CO)Cc1ccccc1 [L-PHENYLALANINOL] | 92 | 500 | 0.6 |  |  |  |  |  |  | 
2 | C#CCOC(=O)[C@H](Cc1ccccc1)NC(=O)OCc1ccccc1 | 54 |  | 3.3 |  |  |  |  |  |  | 
3 | C=COC(=O)[C@H](Cc1ccccc1)NS(=O)(=O)c1ccc(C)cc1 | 56.8 |  | 3.8 | Stable | Stable |  |  |  |  | 
4 | N#CCOC(=O)C(Cc1ccccc1)NC(=O)OCc1ccccc1 (racemic) | 86 | 760 | 0.4 | Stable | Stable | Active |  |  |  | 
5 | O=C(N[C@@H](Cc1ccccc1)C(=O)OC(Cl)CCl)OCc1ccccc1 (stereo not given in full) | 93 | 1260 | 0.8 |  |  | Active |  |  |  | 
6 | O=C(N[C@@H](Cc1ccccc1)C(=O)OC(Br)CBr)OCc1ccccc1 (stereo not given in full) | 100 | 150 | 0 |  |  | Active | 305 | 23 | 83 | 6.7
7 | O=Cc1ccccc1 [BENZALDEHYDE] | 69 |  | 0.8 |  |  | Active |  |  |  | 
8 | C=CCOC(=O)[C@H](Cc1ccccc1)NC(=O)OCc1ccccc1 | 24 |  | 2.6 | Stable | Stable | Active |  |  |  | 
9 | C=COC(=O)C(Cc1ccccc1)NC(=O)OCc1ccccc1 (racemic) | 58 | 1540 | 1.3 | Stable | Stable | Active |  |  |  | 
10 | C=COC(=O)[C@H](Cc1ccccc1)NC(=O)c1ccccc1 | 56.8 |  | 2.1 | Stable | Stable | Active |  |  |  | 
11 | C=COC[C@H](Cc1ccccc1)NC(=O)OCc1ccccc1 | 47 |  | 1.4 | Stable | Stable |  |  |  |  | 
12 | C=COC(=O)[C@H](Cc1ccccc1)NC(=O)OCc1ccccc1 | 99.9 | > 6150 | 0.1 | Stable | Stable | Active | 226 | 18.1 | 100 | 8.1
13 | O=C(N[C@@H](Cc1ccccc1)C(=O)O)c1ccccc1 | 73 |  | 1.3 |  |  | Active |  |  |  | 
14 | Cc1ccc(S(=O)(=O)N[C@@H](Cc2ccccc2)C(=O)OCC#N)cc1 | 97 | 730 | 0.4 | Stable | Stable |  | 113 | 8.5 | 112 | 9.1
15 | C=COC(=O)[C@H](Cc1ccccc1)NC(=O)[C@H](Cc1ccccc1)NC(=O)OCc1ccccc1 | 43 |  | 2.1 | Stable | Stable |  |  |  |  | 
16 | C=COC(=O)[C@@H](Cc1ccccc1)NC(=O)OCc1ccccc1 | 36 | 1540 | 3.6 | Stable | Stable | Active |  |  |  | 
17 | Cl.N#CCOC(=O)[C@@H](N)Cc1ccccc1 | 9 |  | 2.5 | Stable | Stable |  |  |  |  | 
18 | O=C(N[C@H](Cc1ccccc1)C(=O)O)OCc1ccccc1 | 0 |  | 4.3 |  |  | Active |  |  |  | 
19 | N#CCOC(=O)[C@H](Cc1ccccc1)NC(=O)c1ccccc1 | 47 | 360 | 1.8 | Stable | Stable |  |  |  |  | 
20 | O=C(O)CCCc1ccc(N(CCCl)CCCl)cc1 [CHLORAMBUCIL] |  | 61 |  |  |  |  |  |  |  | 

Row | Compound | inhibition in vivo at 33 mg/kg/day (Ehrlich [1]) [%] | LD50 [2] [µmol/kg] | Activity (Ehrlich [3]) [mL] | Stability [4] | Stability [5] | Survival (Ehrlich [6]) | T/C (W256 [7]) | Survival (W256 [8]) [days] | T/C (P388 [9]) | Survival (P388 [10]) [days]
21 | O=C(N[C@H](CO)Cc1ccccc1)OCc1ccccc1 | 55 |  | 1.3 |  |  | Active |  |  |  | 
22 | N#CCOC(=O)[C@H](Cc1ccccc1)NC(=O)OCc1ccccc1 | 99.9 | 440 | 0.2 | Stable | Stable | Active | 113 | 8.5 | 82 | 6.6
23 | N[C@@H](Cc1ccc(N(CCCl)CCCl)cc1)C(=O)O [MELPHALAN] | 99 |  | 0.1 |  |  | Active | 305 | 23 |  | 
24 | N#CCOC(=O)[C@@H](Cc1ccccc1)NC(=O)OCc1ccccc1 | 72 | 80 | 1 | Stable | Stable |  |  |  |  | 
25 | O=C(NC(Cc1ccccc1)C(=O)O)OCc1ccccc1 (racemic) | 52 |  | 2.6 |  |  |  |  |  |  | 
26 | O=C(N[C@@H](Cc1ccccc1)C(=O)O)OCc1ccccc1 | 75 | 840 | 0.6 |  |  | Active |  |  |  | 
27 | O=C(N[C@H](Cc1ccccc1)C(=O)OC(Br)CBr)OCc1ccccc1 (stereo not given in full) | 100 | 310 | 0 |  |  | Active | 117 | 8.7 | 92 | 7.5
28 | C=COC(=O)[C@@H](N)Cc1ccccc1.Cl | 41 |  | 2.2 | Stable | Stable |  |  |  |  | 
29 | C=CCOC(=O)C(Cc1ccccc1)NC(=O)OCc1ccccc1 (racemic) | 71 |  | 0.6 | Stable | Stable | Active |  |  |  | 
30 | O=C(/C=C/c1ccccc1)N[C@@H](Cc1ccccc1)C(=O)O | 58 | 740 | 2.1 |  |  | Active |  |  |  | 
31 | C#CCN[C@@H](Cc1ccccc1)C(=O)OCC | 16 |  | 3.7 |  |  | Active |  |  |  | 
32 | Sc1ncnc2nc[nH]c12 [MERCAPTOPURINE ANHYDROUS] | 99.6 |  | 0.7 |  |  | Active |  |  | 148 | 12
33 | CCOC(=O)[C@H](Cc1ccccc1)NC(=O)/C=C/c1ccccc1 | 0 |  | 5 |  |  | Active |  |  |  | 
34 | Cc1ccc(S(=O)(=O)N[C@@H](Cc2ccccc2)C(=O)C(=O)CCl)cc1 | 100 | 210 | 0.01 |  |  |  |  |  |  | 
35 | O=C(N[C@@H](Cc1ccccc1)C(=O)N[C@@H](Cc1ccccc1)C(=O)OC(Br)CBr)OCc1ccccc1 (stereo not given in full) | 92 | 780 | 0.2 |  |  | Active |  |  |  | 
36 | CCOC(=O)[C@H](Cc1ccccc1)NC(=O)OCc1ccccc1 | 57 | 1530 | 1.5 |  |  | Active |  |  |  | 
37 | Cc1ccc(S(=O)(=O)N[C@@H](Cc2ccccc2)C(=O)O)cc1 | 84 |  | 0.5 |  |  | Active |  |  |  | 
38 | N#CCOC(=O)[C@H](Cc1ccccc1)NC(=O)/C=C/c1ccccc1 | 27 |  | 2.8 | Stable | Stable | Active |  |  |  | 
39 | N#CCOC(=O)[C@H](Cc1ccccc1)NC(=O)[C@H](Cc1ccccc1)NC(=O)OCc1ccccc1 | 52 |  | 1.5 | Stable | Stable | Active |  |  |  | 
40 | CC(=O)N[C@@H](Cc1ccccc1)C(=O)OCC#N | 16 |  | 3.9 | Stable | Stable | Active |  |  |  | 

Source: ChEMBL document CHEMBL3272299, “Antineoplastic agents. 1. N-Protected vinyl, 1,2-dihaloethyl, and cyanomethyl esters of phenylalanine” (J Med Chem, 1977)
